Assay results reported in ChEMBL document CHEMBL1255484, “In vitro activity of ACH-702, a new isothiazoloquinolone, against Nocardia brasiliensis compared with econazole and the carbapenems imipenem and meropenem alone or in combination with clavulanic acid” (Antimicrob Agents Chemother, 2010).
Converted amounts (≈) assume the structure as drawn.

What was measured:
[1] = system: Nocardia brasiliensis; test: Antibacterial activity against Nocardia brasiliensis isolated from actinomycetoma patient by broth dilution method; type: functional
In short: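 CLSI M24-A broth microdilution on 30 N. brasiliensis isolates from human actinomycetoma, including HUJEG-1, identified biochemically and by 16S rRNA gene fragment sequencing. Ground colonies were suspended to 0.5 McFarland in cation-adjusted Mueller-Hinton broth, giving 1 × 10^4 to 5 × 10^4 CFU per well, and added to serial drug dilutions. Incubation was 3 days at 35°C. MIC is the lowest concentration giving total growth inhibition; MIC50/MIC90 are reported.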

[2] = system: Nocardia brasiliensis; test: Antibacterial activity against Nocardia brasiliensis isolated from actinomycetoma patient by broth dilution method in presence of clavulanic acid; type: functional
In short: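 Same CLSI M24-A broth microdilution: 30 human actinomycetoma N. brasiliensis isolates, cation-adjusted Mueller-Hinton broth, inoculum 1 × 10^4 to 5 × 10^4 CFU per well, 3 days at 35°C. Clavulanic acid at 0.25 μg/ml was added with each carbapenem dilution. Drug-free growth well; E. coli ATCC 25922 and S. aureus ATCC 29213 as external controls. MIC is total growth inhibition.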

[3] = system: Mus musculus; test: Plasma concentration in mouse at 3.3 mg/kg, po; type: ADME, organism-based; set-up: dose 3.3 mg/kg, route oral; settings: in vivo
[4] = Tmax in mouse plasma at 3.3 mg/kg, po; type: ADME, organism-based; set-up: dose 3.3 mg/kg, route oral

Row | Structure (SMILES) | MIC50 [1] [µg/mL] | MIC90 [1] [µg/mL] | MIC50 [2] [µg/mL] | MIC90 [2] [µg/mL] | Cp [3] [ng/mL] | Tmax [4] [h]
1 | C[C@@H](O)[C@H]1C(=O)N2C(C(=O)O)=C(S[C@@H]3CN[C@H](C(=O)N(C)C)C3)[C@H](C)[C@H]12 [MEROPENEM] | 2 (≈ 5.22 µM) | 8 (≈ 20.9 µM) | 2 | 8 | – | –
2 | Clc1ccc(COC(Cn2ccnc2)c2ccc(Cl)cc2Cl)cc1 (centres undefined) [ECONAZOLE] | 2 (≈ 5.24 µM) | 4 (≈ 10.5 µM) | – | – | 230 | 1
3 | C[C@@H](O)[C@H]1C(=O)N2C(C(=O)O)=C(SCCNC=N)C[C@H]12 [IMIPENEM ANHYDROUS] | 64 (≈ 214 µM) | > 64 | 64 | > 64 | – | –
4 | COc1c(N2CC[C@@H](C(C)(C)N)C2)c(F)cc2c(=O)c3c(=O)[nH]sc3n(C3CC3)c12 | 0.125 (≈ 0.289 µM) | 0.5 (≈ 1.16 µM) | – | – | – | –
